In ChEMBL document CHEMBL1124652, “Resolved 6,7,8,9-tetrahydro-N,N-dimethyl-3H-benz[e]indol-8-amine: central dopamine and serotonin receptor stimulating properties” (J Med Chem, 1989):
Active and inactive are the calls of the source. The calls are words filed in the database; no cut-off is given here.

Legend:
Rattus norvegicus [1] = experiment: Effect on Dopa accumulation upon subcutaneous administration in the corpus striatum of rat brain; format: functional; conditions: sc
Rattus norvegicus [2] = experiment: Effect of compound on 5-Hydroxy tryptamine accumulation upon subcutaneous administration in the hemisphere of rat brain; format: functional; conditions: sc
Rattus norvegicus [3] = experiment: Effect of compound on 5-Hydroxy tryptamine accumulation upon subcutaneous administration in the corpus striatum of rat brain; format: functional; conditions: sc
D(1A) dopamine receptor [4] = target: T1, D(1A) dopamine receptor (Rattus norvegicus, UniProt P18901); experiment: In vitro binding activity against dopamine receptor D1 from homogenized rat brain, using [3H]SCH-23390 as the radioligand.
T1 sequence (P18901 whole entry): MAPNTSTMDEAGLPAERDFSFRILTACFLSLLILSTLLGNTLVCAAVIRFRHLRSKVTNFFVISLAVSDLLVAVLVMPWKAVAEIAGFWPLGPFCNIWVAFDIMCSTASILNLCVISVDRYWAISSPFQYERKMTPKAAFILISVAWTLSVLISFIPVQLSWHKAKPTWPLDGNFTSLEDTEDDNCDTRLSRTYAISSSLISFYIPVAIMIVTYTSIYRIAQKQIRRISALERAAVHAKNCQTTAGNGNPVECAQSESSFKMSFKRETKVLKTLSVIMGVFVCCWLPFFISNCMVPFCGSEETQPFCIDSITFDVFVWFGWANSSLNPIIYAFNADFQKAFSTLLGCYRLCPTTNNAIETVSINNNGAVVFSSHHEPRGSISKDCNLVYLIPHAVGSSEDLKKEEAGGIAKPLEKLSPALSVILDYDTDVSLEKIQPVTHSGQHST
How it was run: (§1)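 Rat striatal membranes prepared in 50 mM potassium phosphate pH 7.4 and centrifuged at 25000g. Incubated with 0.2 nM [3H]SCH 23390 (1 mg original tissue) for 60 min at 30 °C, then separated by rapid filtration. Specific binding defined with 1 μM cis-(Z)-flupentixol.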

Rattus norvegicus [5] = experiment: Effect on Dopa accumulation upon subcutaneous administration in the limbic system of rat brain; format: functional; conditions: sc
Rattus norvegicus [6] = experiment: Effect on motor activity in rats at a dose of 2 uM/Kg; format: functional
Rattus norvegicus [7] = experiment: Effect on Dopa accumulation upon subcutaneous administration in the hemispheres of rat brain (partial response); format: functional; conditions: sc
Rattus norvegicus [8] = experiment: Effect of compound on 5-Hydroxy tryptamine accumulation upon subcutaneous administration in the limbic system of rat brain; format: functional; conditions: sc
Rattus norvegicus [9] = experiment: Effect on Dopa accumulation upon subcutaneous administration in the limbic system of rat brain; I - inactive at highest dose (50 umol/kg); format: functional, organism-based
Rattus norvegicus [10] = species on record: Rattus norvegicus; experiment: […]; format: functional, organism-based; conditions: Striatum
Rattus norvegicus [11] = experiment: Effect on Dopa accumulation upon subcutaneous administration in the hemispheres of rat brain; I - inactive at highest dose (50 umol/kg); format: functional, organism-based
Rattus norvegicus [12] = experiment: Effect of compound on 5-Hydroxy transaminase accumulation upon subcutaneous administration in the limbic system of rat brain; format: functional; conditions: sc
How it was run: (§2)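 Male Sprague-Dawley rats (200-300 g) were dosed subcutaneously at 5 mL/kg with neutral-pH solutions. Dose-response curves used four to six dose levels (n = 4) per substance and per brain area, up to 50 μmol/kg. 5-HTP was measured in dissected brain regions by HPLC with electrochemical detection, and ED50 values were derived from the curves.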

Rattus norvegicus [13] = experiment: Effect of compound on 5-Hydroxy transaminase accumulation upon subcutaneous administration in the hemisphere of rat brain; format: functional; conditions: sc; how it was run: as §2
Rattus norvegicus [14] = experiment: Effect of compound on 5-Hydroxy transaminase accumulation upon subcutaneous administration in the corpus striatum of rat brain; format: functional; conditions: sc
How it was run: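 Male Sprague-Dawley rats (200-300 g) received the compound subcutaneously at 5 mL/kg in neutral-pH solution, at four to six dose levels up to 50 μmol/kg (n = 4 per dose). 5-HTP in the corpus striatum was measured by HPLC with electrochemical detection. A separate dose-response curve per substance and brain area gave ED50 values.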

Rattus norvegicus [15] = experiment: Effect of compound on 5-Hydroxy transaminase accumulation upon subcutaneous administration in the limbic system of rat brain; I - inactive at highest dose (50 umol/kg); format: functional, organism-based
Rattus norvegicus [16] = experiment: Effect of compound on 5-Hydroxy transaminase accumulation upon subcutaneous administration in the corpus striatum of rat brain; I - inactive at highest dose (50 umol/kg); format: functional, organism-based
Rattus norvegicus [17] = experiment: Effect of compound on 5-Hydroxy transaminase accumulation upon subcutaneous administration in the hemisphere of rat brain; I - inactive at highest dose (50 umol/kg); format: functional, organism-based
Rattus norvegicus [18] = experiment: Effect on Dopa accumulation upon subcutaneous administration in the hemispheres of rat brain; format: functional; conditions: sc
Rattus norvegicus [19] = experiment: Effect on motor activity in rats at a dose of 12.5 uM/Kg; format: functional
D(1A) dopamine receptor [20] = target: T1, D(1A) dopamine receptor; experiment: In vitro binding activity against dopamine D1 receptor from homogenized rat brain, using [3H]SCH-23390 as the radioligand; how it was run: as §1
D(2) dopamine receptor [21] = target: T2, D(2) dopamine receptor (Rattus norvegicus, UniProt P61169); experiment: In vitro binding activity against Dopamine receptor D2 from homogenized rat brain, using [3H]spiperone as the radioligand
T2 sequence (P61169 whole entry): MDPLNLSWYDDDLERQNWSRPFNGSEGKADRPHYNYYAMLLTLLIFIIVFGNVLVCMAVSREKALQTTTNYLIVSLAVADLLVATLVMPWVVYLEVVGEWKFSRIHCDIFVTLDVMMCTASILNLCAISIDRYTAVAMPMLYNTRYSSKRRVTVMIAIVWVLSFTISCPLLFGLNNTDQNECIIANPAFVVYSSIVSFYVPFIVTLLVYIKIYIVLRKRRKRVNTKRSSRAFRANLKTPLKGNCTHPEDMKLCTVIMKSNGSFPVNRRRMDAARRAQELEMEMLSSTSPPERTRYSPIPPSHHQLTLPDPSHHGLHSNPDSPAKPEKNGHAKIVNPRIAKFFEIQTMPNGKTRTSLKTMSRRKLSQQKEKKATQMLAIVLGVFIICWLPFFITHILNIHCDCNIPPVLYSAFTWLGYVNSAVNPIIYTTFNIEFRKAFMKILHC
How it was run: (§3)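 Rat striatal membranes in 50 mM potassium phosphate buffer (pH 7.4 at 25 °C), pellets homogenized in 1300 volumes. Incubated with 0.5 nM [3H]spiperone (3 mg original tissue) for 10 min at 37 °C, then terminated by rapid vacuum filtration and counted by liquid scintillation. Nonspecific binding defined with 10 μM 6,7-ADTN; specific binding 70-80% of total.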

D(2) dopamine receptor [22] = target: T2, D(2) dopamine receptor; experiment: In vitro binding activity against dopamine receptor D2 from homogenized rat brain, using [3H]spiperone as the radioligand; how it was run: as §3
[23] = target: T3, 5-hydroxytryptamine receptor 1A (Rattus norvegicus, UniProt P19327); experiment: In vitro binding activity against 5-hydroxytryptamine 1A receptor from homogenized rat brain, using [3H]-8-OH-DPAT as the radioligand
T3 sequence (P19327 whole entry): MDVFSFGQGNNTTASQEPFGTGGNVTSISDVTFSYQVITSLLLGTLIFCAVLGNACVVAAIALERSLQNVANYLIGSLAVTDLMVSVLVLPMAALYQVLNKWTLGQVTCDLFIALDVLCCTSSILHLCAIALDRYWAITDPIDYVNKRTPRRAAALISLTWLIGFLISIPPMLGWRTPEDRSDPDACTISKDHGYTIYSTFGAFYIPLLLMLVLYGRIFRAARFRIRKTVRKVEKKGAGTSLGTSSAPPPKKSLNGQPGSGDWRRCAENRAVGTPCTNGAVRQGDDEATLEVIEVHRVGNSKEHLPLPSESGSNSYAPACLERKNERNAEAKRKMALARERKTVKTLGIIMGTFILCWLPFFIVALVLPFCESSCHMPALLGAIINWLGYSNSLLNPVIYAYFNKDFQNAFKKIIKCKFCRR
How it was run: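 Whole rat brain minus brainstem and cerebellum, homogenized in 50 mM Tris pH 8.0 with 120 mM NaCl, 4 mM CaCl2 and 4 mM MgCl2. Membranes preincubated 10 min at 37 °C, then resuspended with 10 μM pargyline. Incubated in triplicate with 1 nM [3H]-8-OH-DPAT (0.1% ascorbic acid) for 15 min at 37 °C, then filtered. Nonspecific binding defined with 10 μM 5-HT. IC50 from semilog linear regression.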

D(1A) dopamine receptor [24] = target: T1, D(1A) dopamine receptor; experiment: In vitro binding activity against Dopamine receptor D1 from homogenized rat brain, using [3H]SCH-23390 as the radioligand; how it was run: as §1
Rattus norvegicus [25] = experiment: Effect on motor activity in rats at a dose of 4 uM/Kg; format: functional
Rattus norvegicus [26] = experiment: Effect of compound on 5-Hydroxy tryptamine accumulation upon subcutaneous administration in the hemisphere of rat brain (partial response); format: functional; conditions: sc

SMILES: CN(C)[C@@H]1CCc2ccc3[nH]ccc3c2C1
- ED50 (Rattus norvegicus [1]): 0.4 µmol/kg
- ED50 (Rattus norvegicus [2]): 0.4 µmol/kg
- ED50 (Rattus norvegicus [3]): 0.1 µmol/kg
- IC50 (D(1A) dopamine receptor [4]): 20.4 µM
- ED50 (Rattus norvegicus [5]): 0.3 µmol/kg
- Motor activity (Rattus norvegicus [6]): 130 accumulated counts 30min-1
- ED50 (Rattus norvegicus [7]): 2 µmol/kg
- ED50 (Rattus norvegicus [8]): 0.4 µmol/kg

SMILES: CCCN(CCC)[C@H]1CCc2cccc(O)c2C1
- ED50 (Rattus norvegicus [9]): inactive
- ED50 (Rattus norvegicus [10]): inactive
- ED50 (Rattus norvegicus [11]): inactive
- ED50 (Rattus norvegicus [12]): 0.061 µmol/kg
- ED50 (Rattus norvegicus [13]): 0.077 µmol/kg
- ED50 (Rattus norvegicus [14]): 0.065 µmol/kg

SMILES: CCCN(CCC)[C@@H]1CCc2cccc(O)c2C1
- ED50 (Rattus norvegicus [9]): inactive
- ED50 (Rattus norvegicus [10]): inactive
- ED50 (Rattus norvegicus [11]): inactive
- ED50 (Rattus norvegicus [12]): 0.036 µmol/kg
- ED50 (Rattus norvegicus [13]): 0.05 µmol/kg
- ED50 (Rattus norvegicus [14]): 0.047 µmol/kg

SMILES: CCCN(CCC)[C@@H]1CCc2ccc(O)cc2C1
- ED50 (Rattus norvegicus [15]): inactive
- ED50 (Rattus norvegicus [1]): 0.011 µmol/kg
- ED50 (Rattus norvegicus [11]): inactive
- ED50 (Rattus norvegicus [5]): 0.0095 µmol/kg
- ED50 (Rattus norvegicus [16]): inactive
- ED50 (Rattus norvegicus [17]): inactive

SMILES: CN(C)[C@H]1CCc2ccc3[nH]ccc3c2C1
- ED50 (Rattus norvegicus [1]): 8 µmol/kg
- ED50 (Rattus norvegicus [2]): 3.7 µmol/kg
- ED50 (Rattus norvegicus [3]): 3.7 µmol/kg
- IC50 (D(1A) dopamine receptor [4]): 29.2 µM
- ED50 (Rattus norvegicus [5]): 4.2 µmol/kg
- ED50 (Rattus norvegicus [18]): 10 µmol/kg
- ED50 (Rattus norvegicus [8]): 3.7 µmol/kg
- Motor activity (Rattus norvegicus [19]): 22 accumulated counts 30min-1

SMILES: CCCN(CCC)C1CCc2cccc(O)c2C1 (racemic) [8-OH-DPAT]
- IC50 (D(1A) dopamine receptor [20]): > 100 µM
- IC50 (D(2) dopamine receptor [21]): 5.76 µM

SMILES: CCN(CC)C(=O)N[C@H]1C[C@@H]2c3cccc4[nH]cc(c34)C[C@H]2N(C)C1 [TERGURIDE]
- IC50 (D(2) dopamine receptor [22]): 0.004 µM
- IC50 [23]: 0.025 µM
- IC50 (D(1A) dopamine receptor [24]): 0.069 µM

SMILES: CN(C)C1CCc2ccc3[nH]ccc3c2C1 (racemic)
- ED50 (Rattus norvegicus [1]): 0.4 µmol/kg
- Motor activity (Rattus norvegicus [25]): 90 accumulated counts 30min-1
- ED50 (Rattus norvegicus [3]): 0.2 µmol/kg
- ED50 (Rattus norvegicus [26]): 0.4 µmol/kg
- IC50 (D(1A) dopamine receptor [4]): 19.7 µM
- ED50 (Rattus norvegicus [5]): 0.3 µmol/kg
- ED50 (Rattus norvegicus [7]): 4 µmol/kg
- ED50 (Rattus norvegicus [8]): 0.3 µmol/kg
